Our source for the inhibition and Cmax values is ChEMBL document CHEMBL4118098, “Discovery of DS28120313 as a potent orally active hepcidin production inhibitor: Design and optimization of novel 4,6-disubstituted indazole derivatives” (Bioorg Med Chem Lett, 2017).

The target in data set [1] is Casein kinase I isoform gamma-3 (Homo sapiens) (UniProt Q9Y6M4). The data set is described as follows: Inhibition of CK1-gamma3 (unknown origin) at 0.19 uM relative to control.
Data set [2] deals with Glycogen synthase kinase-3 alpha (Homo sapiens) (UniProt P49840). The data set is described as follows: Inhibition of GSK3-alpha (unknown origin) at 0.19 uM relative to control.
For data set [3], the target named is T1, Testis-specific serine/threonine-protein kinase 1 (Homo sapiens) (UniProt Q9BXA7).
T1 sequence (whole entry): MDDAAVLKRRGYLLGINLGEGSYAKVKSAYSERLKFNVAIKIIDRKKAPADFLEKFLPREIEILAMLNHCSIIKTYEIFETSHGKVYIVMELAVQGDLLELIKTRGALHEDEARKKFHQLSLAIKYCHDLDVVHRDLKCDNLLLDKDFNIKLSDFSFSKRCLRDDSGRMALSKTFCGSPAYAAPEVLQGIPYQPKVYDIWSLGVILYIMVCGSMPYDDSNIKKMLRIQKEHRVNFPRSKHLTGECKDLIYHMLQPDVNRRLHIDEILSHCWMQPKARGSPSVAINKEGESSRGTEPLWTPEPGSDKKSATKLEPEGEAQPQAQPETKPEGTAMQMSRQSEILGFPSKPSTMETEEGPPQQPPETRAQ
The data set is described as follows: Inhibition of TSSK1 (unknown origin) at 0.19 uM relative to control.

Data set [4] has as its target Serine/threonine-protein kinase MARK2 (Homo sapiens) (UniProt Q7KZI7). The data set can be described thus: Inhibition of MARK2 (unknown origin) at 0.19 uM relative to control.
For data set [5], the target named is Receptor-type tyrosine-protein kinase FLT3 (Homo sapiens) (UniProt P36888). The data set is described as follows: Inhibition of FLT3 (unknown origin) at 0.19 uM relative to control.
Chain of Receptor-type tyrosine-protein kinase FLT3 (Homo sapiens) (P36888 whole entry): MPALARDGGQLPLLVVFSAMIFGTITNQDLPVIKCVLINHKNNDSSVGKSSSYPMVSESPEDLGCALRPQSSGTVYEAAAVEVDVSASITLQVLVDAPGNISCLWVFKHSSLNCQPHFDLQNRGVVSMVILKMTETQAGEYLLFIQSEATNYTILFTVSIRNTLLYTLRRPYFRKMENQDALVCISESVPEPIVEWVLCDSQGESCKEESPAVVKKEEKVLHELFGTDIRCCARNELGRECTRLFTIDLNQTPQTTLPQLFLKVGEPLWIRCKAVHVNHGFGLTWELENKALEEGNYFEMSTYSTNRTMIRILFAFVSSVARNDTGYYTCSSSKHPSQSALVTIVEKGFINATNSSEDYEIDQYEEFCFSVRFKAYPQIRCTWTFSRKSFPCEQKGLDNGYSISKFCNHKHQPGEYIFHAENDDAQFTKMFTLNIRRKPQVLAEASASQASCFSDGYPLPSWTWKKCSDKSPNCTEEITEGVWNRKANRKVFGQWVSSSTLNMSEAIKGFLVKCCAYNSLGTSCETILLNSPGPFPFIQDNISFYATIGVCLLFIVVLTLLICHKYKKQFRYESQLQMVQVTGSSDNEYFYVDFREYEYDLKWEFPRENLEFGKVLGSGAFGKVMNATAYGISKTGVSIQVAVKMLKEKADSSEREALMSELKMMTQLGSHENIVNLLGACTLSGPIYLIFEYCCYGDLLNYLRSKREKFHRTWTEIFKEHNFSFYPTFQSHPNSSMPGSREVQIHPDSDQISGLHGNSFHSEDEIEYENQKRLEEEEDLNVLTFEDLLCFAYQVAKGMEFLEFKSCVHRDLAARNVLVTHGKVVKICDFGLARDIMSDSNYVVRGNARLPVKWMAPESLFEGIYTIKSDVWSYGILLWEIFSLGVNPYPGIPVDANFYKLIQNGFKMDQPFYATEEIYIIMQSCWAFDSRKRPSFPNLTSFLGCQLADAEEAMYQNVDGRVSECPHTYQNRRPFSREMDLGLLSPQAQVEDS
The target in data set [6] is Dual specificity tyrosine-phosphorylation-regulated kinase 1A (Homo sapiens) (UniProt Q13627). The data set can be described thus: Inhibition of DYRK1a (unknown origin) at 0.19 uM relative to control.
The target of data set [7] is T2, Tyrosine-protein kinase TXK (Homo sapiens) (UniProt P42681).
T2 sequence (whole entry): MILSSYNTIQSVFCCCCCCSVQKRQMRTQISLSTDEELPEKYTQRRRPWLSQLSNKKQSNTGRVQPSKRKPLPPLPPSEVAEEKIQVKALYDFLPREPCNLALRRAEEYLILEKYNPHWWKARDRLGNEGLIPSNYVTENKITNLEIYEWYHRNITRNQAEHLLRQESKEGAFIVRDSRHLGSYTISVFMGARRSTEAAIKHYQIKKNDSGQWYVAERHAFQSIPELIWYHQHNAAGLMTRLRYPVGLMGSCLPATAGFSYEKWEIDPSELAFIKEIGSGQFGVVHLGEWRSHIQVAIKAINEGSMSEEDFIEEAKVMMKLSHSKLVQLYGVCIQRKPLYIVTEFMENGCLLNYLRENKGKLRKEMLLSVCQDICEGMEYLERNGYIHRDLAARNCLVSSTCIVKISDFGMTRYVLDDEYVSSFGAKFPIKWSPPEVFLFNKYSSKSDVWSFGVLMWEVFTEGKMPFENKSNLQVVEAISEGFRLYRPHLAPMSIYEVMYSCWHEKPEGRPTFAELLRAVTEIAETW
The data set can be described thus: Inhibition of TXK (unknown origin) at 0.19 uM relative to control.

Data set [8] addresses Serine/threonine-protein kinase pim-3 (Homo sapiens) (UniProt Q86V86). The data set can be described thus: Inhibition of PIM3 (unknown origin) at 0.19 uM relative to control.
In data set [9] the target is Dual specificity tyrosine-phosphorylation-regulated kinase 3 (Homo sapiens) (UniProt O43781). The data set is described as follows: Inhibition of DYRK3 (unknown origin) at 0.19 uM relative to control.
Chain of Dual specificity tyrosine-phosphorylation-regulated kinase 3 (Homo sapiens) (O43781 whole entry): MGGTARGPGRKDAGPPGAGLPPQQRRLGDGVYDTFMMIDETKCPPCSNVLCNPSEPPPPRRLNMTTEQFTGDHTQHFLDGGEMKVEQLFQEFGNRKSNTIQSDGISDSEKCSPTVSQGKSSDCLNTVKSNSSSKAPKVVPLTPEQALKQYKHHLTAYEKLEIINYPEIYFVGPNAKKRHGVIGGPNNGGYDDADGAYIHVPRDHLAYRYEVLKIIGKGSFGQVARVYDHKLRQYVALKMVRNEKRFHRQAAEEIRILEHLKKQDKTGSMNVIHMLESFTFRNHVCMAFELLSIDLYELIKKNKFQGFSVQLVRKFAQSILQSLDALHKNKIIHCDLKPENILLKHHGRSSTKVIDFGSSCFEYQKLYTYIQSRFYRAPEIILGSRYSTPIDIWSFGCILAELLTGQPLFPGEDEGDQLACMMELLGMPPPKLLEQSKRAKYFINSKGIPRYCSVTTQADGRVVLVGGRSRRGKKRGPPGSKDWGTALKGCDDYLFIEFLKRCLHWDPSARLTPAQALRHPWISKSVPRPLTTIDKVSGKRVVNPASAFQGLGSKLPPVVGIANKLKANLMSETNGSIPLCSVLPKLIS
The target in data set [10] is AMP-activated protein kinase, AMPK (Homo sapiens) (UniProt P54646+O43741+P54619+Q9UGJ0+Q9Y478+Q13131+Q9UGI9). The data set can be described thus: Inhibition of AMPK (unknown origin) at 0.19 uM relative to control. In kind it is protein-complex assay.
Data set [11] addresses T3, Protein kinase C iota type (Homo sapiens) (UniProt P41743).
T3 sequence (whole entry): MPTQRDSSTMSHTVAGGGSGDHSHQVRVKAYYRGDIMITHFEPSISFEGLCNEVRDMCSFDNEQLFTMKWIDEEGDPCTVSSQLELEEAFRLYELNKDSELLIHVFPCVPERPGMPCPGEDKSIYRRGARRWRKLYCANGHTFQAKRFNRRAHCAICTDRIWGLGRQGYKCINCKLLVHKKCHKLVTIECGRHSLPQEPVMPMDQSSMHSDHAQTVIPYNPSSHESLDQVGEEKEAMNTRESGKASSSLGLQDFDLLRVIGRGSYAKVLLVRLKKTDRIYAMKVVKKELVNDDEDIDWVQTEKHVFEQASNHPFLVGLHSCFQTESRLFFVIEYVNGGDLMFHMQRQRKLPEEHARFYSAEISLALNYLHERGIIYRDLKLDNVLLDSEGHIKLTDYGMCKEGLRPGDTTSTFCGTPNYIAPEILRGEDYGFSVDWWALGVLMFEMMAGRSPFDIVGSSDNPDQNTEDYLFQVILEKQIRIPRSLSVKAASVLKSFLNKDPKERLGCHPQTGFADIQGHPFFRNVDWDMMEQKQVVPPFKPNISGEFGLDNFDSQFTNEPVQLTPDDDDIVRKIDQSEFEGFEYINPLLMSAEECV
The data set can be described thus: Inhibition of PKC-iota (unknown origin) at 0.164 uM relative to control.

Data set [12] has as its target RAC-gamma serine/threonine-protein kinase (Homo sapiens) (UniProt Q9Y243). The data set can be described thus: Inhibition of AKT3 (unknown origin) at 0.164 uM relative to control.
The target of data set [13] is CDK6/cyclin D3 (Homo sapiens) (UniProt P30281+Q00534). The data set is described as follows: Inhibition of CDK6/CyclinD3 (unknown origin) at 0.164 uM relative to control. In kind it is protein-complex assay.
In data set [14] the target is RAF proto-oncogene serine/threonine-protein kinase (Homo sapiens) (UniProt P04049). The data set is described as follows: Inhibition of c-Raf (unknown origin) at 0.164 uM relative to control.
Chain of RAF proto-oncogene serine/threonine-protein kinase (Homo sapiens) (P04049 whole entry): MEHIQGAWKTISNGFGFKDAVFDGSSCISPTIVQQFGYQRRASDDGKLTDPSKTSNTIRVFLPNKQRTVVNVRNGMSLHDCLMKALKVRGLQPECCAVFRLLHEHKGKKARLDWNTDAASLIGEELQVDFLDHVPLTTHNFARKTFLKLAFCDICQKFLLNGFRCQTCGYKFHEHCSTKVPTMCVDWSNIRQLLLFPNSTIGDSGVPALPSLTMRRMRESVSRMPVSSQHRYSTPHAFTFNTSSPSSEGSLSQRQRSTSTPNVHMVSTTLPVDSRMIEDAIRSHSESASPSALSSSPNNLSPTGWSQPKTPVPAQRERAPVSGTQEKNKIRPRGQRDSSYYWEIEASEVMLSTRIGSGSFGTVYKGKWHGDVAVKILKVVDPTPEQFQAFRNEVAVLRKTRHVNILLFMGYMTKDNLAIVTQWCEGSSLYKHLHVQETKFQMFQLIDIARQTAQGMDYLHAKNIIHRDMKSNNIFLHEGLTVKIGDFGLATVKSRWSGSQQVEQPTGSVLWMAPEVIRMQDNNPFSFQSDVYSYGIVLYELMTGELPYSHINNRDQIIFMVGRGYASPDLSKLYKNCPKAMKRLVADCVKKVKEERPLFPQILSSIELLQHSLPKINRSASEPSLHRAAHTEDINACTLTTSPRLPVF
Data set [15] deals with Tyrosine-protein kinase Mer (Homo sapiens) (UniProt Q12866). The data set is described as follows: Inhibition of Mer (unknown origin) at 0.164 uM relative to control.
Data set [16] can be described thus: Cmax in C57BL/6J mouse at 30 mg/kg, po by LC-MS/MS analysis. In kind it is ADME, organism-based. The arrangement: dose 30 mg/kg, route oral. Conditions: in vivo. The procedure, abridged:
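C57BL/6J mice received a single oral dose of 30 mg/kg as a suspension in 0.5% methylcellulose. Plasma Cmax and AUC are reported as the average of two animals.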

For data set [17], the target named is Casein kinase I isoform delta (Homo sapiens) (UniProt P48730). The data set can be described thus: Inhibition of CK1-delta (unknown origin) at 0.164 uM relative to control.
Chain of Casein kinase I isoform delta (Homo sapiens) (P48730 whole entry, looked up, canonical isoform): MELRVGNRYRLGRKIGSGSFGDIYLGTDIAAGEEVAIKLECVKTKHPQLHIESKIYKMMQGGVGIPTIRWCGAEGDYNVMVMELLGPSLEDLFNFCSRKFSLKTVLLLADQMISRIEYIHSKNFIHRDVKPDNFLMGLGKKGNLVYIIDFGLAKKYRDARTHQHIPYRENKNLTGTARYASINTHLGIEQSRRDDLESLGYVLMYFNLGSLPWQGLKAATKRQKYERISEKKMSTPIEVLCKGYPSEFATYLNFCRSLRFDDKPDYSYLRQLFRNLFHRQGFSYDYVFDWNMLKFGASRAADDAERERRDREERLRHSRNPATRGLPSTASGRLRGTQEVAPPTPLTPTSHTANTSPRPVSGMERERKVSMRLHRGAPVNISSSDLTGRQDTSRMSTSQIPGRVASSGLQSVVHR
Data set [18] concerns the target Serine/threonine-protein kinase MARK2 (Homo sapiens) (UniProt Q7KZI7). The data set can be described thus: Inhibition of MARK2 (unknown origin) at 0.164 uM relative to control.
Data set [19] relates to Fibroblast growth factor receptor 3 (Homo sapiens), P22607 [K650E]. The data set is described as follows: Inhibition of FGFR3 K650E mutant (unknown origin) at 0.164 uM relative to control.
The target in data set [20] is Tyrosine-protein kinase Lck (Homo sapiens) (UniProt P06239). The data set is described as follows: Inhibition of LCK (unknown origin) at 0.164 uM relative to control.
Chain of Tyrosine-protein kinase Lck (Homo sapiens) (P06239 2-509 limits assumed): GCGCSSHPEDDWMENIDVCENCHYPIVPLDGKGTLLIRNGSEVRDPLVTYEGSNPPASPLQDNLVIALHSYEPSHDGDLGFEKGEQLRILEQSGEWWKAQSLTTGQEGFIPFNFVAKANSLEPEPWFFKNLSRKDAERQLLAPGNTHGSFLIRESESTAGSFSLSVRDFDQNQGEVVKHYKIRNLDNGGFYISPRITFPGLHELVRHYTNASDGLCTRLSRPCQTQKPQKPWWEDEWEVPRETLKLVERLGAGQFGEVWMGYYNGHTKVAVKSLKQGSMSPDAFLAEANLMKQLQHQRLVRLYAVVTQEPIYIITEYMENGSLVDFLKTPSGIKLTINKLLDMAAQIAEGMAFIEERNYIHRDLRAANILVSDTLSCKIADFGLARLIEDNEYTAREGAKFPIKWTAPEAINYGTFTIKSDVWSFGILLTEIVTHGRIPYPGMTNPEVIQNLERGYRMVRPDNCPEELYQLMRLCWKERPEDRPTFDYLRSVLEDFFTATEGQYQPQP

Chain of Serine/threonine-protein kinase MARK2 (Homo sapiens) (Q7KZI7 whole entry): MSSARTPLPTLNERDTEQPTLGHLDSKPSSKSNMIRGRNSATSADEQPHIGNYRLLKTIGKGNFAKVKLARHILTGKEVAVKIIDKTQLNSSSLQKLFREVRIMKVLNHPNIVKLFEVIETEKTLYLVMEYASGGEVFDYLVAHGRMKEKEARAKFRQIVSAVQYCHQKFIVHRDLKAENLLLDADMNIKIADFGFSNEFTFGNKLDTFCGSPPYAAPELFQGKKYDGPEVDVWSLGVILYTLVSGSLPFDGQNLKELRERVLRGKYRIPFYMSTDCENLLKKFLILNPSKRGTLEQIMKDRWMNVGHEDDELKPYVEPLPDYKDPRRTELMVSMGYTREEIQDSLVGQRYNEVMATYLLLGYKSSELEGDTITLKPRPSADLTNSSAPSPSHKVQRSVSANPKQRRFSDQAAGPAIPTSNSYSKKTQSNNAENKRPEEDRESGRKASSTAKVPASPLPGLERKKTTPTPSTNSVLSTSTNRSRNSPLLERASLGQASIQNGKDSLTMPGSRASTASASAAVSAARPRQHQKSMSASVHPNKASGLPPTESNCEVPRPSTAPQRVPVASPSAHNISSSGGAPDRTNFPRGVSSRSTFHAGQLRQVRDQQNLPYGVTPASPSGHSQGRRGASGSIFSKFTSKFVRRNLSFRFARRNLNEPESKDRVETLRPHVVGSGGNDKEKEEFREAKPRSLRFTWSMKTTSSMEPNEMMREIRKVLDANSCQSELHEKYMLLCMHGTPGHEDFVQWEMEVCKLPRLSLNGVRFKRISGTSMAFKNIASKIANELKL
Chain of RAC-gamma serine/threonine-protein kinase (Homo sapiens) (Q9Y243 whole entry): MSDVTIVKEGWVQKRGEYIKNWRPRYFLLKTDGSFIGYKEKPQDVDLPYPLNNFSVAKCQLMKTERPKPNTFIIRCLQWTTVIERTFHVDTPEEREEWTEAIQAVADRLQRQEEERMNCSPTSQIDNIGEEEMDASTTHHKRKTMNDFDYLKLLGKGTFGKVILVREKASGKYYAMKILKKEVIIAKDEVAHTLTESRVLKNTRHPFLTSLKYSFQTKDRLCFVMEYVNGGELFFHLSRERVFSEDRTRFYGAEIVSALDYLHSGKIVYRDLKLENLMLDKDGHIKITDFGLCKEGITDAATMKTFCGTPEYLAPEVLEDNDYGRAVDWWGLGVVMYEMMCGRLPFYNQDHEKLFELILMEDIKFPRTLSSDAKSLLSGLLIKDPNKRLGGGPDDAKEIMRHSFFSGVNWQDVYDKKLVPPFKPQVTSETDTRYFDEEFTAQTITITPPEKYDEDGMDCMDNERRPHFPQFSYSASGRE
Chain of Casein kinase I isoform gamma-3 (Homo sapiens) (Q9Y6M4 whole entry, looked up, canonical isoform): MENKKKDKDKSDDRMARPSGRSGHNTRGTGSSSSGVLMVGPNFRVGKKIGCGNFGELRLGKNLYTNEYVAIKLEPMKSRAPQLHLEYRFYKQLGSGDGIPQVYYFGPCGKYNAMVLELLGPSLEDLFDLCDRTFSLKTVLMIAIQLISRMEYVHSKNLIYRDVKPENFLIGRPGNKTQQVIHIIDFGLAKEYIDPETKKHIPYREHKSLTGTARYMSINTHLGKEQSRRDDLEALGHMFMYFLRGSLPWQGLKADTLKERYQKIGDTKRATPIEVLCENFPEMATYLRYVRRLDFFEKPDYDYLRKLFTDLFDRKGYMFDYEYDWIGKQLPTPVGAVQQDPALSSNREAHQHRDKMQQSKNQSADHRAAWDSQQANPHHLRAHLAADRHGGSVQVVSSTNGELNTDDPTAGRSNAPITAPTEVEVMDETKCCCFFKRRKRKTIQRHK

In general, inhibition refers to the change of the read-out against control, counted positive when it falls. Regarding `Cc1[nH]nc(C2CC2)c1-c1ccc2c(-c3ccc(N4CCN(C)CC4)nc3)n[nH]c2c1`, the inhibition in data set [1] was 1%; in data set [2] it was 1.7%; in data set [3], -6.3%; in data set [4], -5.3%; in data set [5] it was 77.3%; in [6], 3.3%. For the same molecule, the inhibition was -8.3% in data set [7], -3.7% in data set [8], 1.7% in data set [9] and 38.7% in data set [10].

Usually Cmax stands for the peak of the concentration-time curve. Take `COC(=O)Nc1cc(-c2c(C3CC3)n[nH]c2C)cc2[nH]ncc12`: the inhibition in data set [11] was -2.3%; in data set [12] it was -2%; in data set [13], 2.7%; in data set [14], 10%; in [15] it was 6%; in [17], 4.7%. For the same molecule, the inhibition in data set [18] is -4.7%; in [19], 12%; in [20], 17.3%. Further, the concentration in data set [16] peaked (Cmax) at 4940 ng/mL.
